SMILES strings stand for the structures. Calls of active or inactive are those of the source. No cut-off for these calls is given here.

The results in this text go back to ChEMBL document CHEMBL2412973, “Design, synthesis, and anti-tumor activities of novel triphenylethylene-coumarin hybrids, and their interactions with Ct-DNA” (Bioorg Med Chem Lett, 2013).

The test system of one data set is A549. As to the kind of experiment: Antiproliferative activity against human A549 cells after 48 hrs by MTT assay. Type of data set: functional, cell-based. The settings on record: A549, 48 h. For orientation: Tetrazolium assays rely on reduction of a dye to a coloured formazan, in cell work by metabolically active cells.
The test system of a further data set is K562. As to the kind of experiment: Antiproliferative activity against human K562 cells after 48 hrs by MTT assay. The data set is classed as functional, cell-based. The settings on record: K562, 48 h.
The next data set relates to MCF7. The data set can be described thus: Antiproliferative activity against human MCF7 cells after 48 hrs by MTT assay. Type of data set: functional, cell-based. The note with it: MCF7, 48 h.
Data set [1] is described as follows: Cytotoxicity against mouse Osteoblasts at 100 uM after 48 hrs by MTT assay. Type of data set: cell-based. The note with it: osteoblast. The method in brief: (§1)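 Primary osteoblasts isolated from newborn mouse skull, exposed to compound for 48 h; cell death measured by MTT; % cytotoxicity versus untreated cells, mean ± SEM of six replicates, significance by p-value.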

Data set [2] can be described thus: Cytotoxicity against mouse Osteoblasts at 40 uM after 48 hrs by MTT assay. The data set is classed as cell-based. The note with it: osteoblast. The essentials:
as §1

Data set [3] in a line: Cytotoxicity against mouse Osteoblasts at 20 uM after 48 hrs by MTT assay. The data set is classed as cell-based. The settings on record: osteoblast. The method in brief: as §1
Data set [4] is described as follows: Cytotoxicity against mouse Osteoblasts at 1 uM after 48 hrs by MTT assay. Type of data set: cell-based. The settings on record: osteoblast. The method in brief: as §1
Data set [5] can be described thus: Cytotoxicity against mouse Osteoblasts at 10 uM after 48 hrs by MTT assay. Type of data set: cell-based. The settings on record: osteoblast. The essentials: as §1
In another data set the test system is HL-60. The data set can be described thus: Antiproliferative activity against human HL60 cells after 48 hrs by MTT assay. The data set is classed as functional, cell-based. The note with it: HL-60, 48 h.
The test system of the next data set is Bel-7402. As to the kind of experiment: Antiproliferative activity against human Bel7402 cells after 48 hrs by MTT assay. The data set is classed as functional, cell-based. The note with it: Bel-7402, 48 h.
The test system of data set [6] is DNA. The data set can be described thus: Binding affinity to calf thymus DNA in phosphate buffer at pH 7.4 assessed as change in melting temperature at 5 uM after 10 mins by thermal denaturation method. The data set is classed as nucleic-acid assay. The note with it: Bos taurus. The essentials: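 Thermal denaturation: Ct-DNA 5.0×10^-5 M with or without compound at 5.0×10^-6 M, phosphate buffer (1 mM, pH 7.4) with 5 mM NaCl and 4% DMSO; melting curves recorded, Tm taken as temperature at which half the DNA melts; ΔTm relative to free Ct-DNA.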

The subject of data set [7] is DNA. The data set can be described thus: Binding affinity to calf thymus DNA in phosphate buffer at pH 7.4 at 5 uM after 10 mins by fluorescence spectroscopy. The data set is classed as nucleic-acid assay. The note with it: Bos taurus. The essentials: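 Compound at 5.0×10^-6 M, excited at 329–336 nm depending on compound, titrated with Ct-DNA (0–90 μM) in 10 mM phosphate buffer pH 7.4, 50 mM NaCl, 4% DMSO, 25 °C; emission near 455 nm; F/F0 plotted against DNA concentration, Stern-Volmer analysis gives binding efficiency.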

For data set [8], the system named is DNA. As to the kind of experiment: Binding affinity to calf thymus DNA in phosphate buffer at pH 7.4 assessed as intercalation in DNA at 20 uM after 10 mins by circular dichroism method. The data set is classed as nucleic-acid assay. The note with it: Bos taurus. The essentials: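 CD spectra of Ct-DNA (5.0×10^-5 M) with and without compound (2.0×10^-5 M) recorded in 10 mM phosphate buffer pH 7.4 containing 50 mM NaCl and 4% DMSO at 25 °C.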

Data set [9] concerns DNA. As to the kind of experiment: Binding affinity to calf thymus DNA in phosphate buffer at pH 7.4 assessed as hypochromic effect at 1.0 x 10^-5 M by UV-visible spectroscopy. The data set is classed as nucleic-acid assay. The note with it: Bos taurus. The essentials: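 Compound at 1.0×10^-5 M titrated with Ct-DNA (0–180 μM) in 10 mM phosphate buffer pH 7.4, 50 mM NaCl, 4% DMSO, 25 °C; UV-Vis absorption change at absorption maximum, hypochromicity percentage derived, binding fitted.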

As usually defined, the IC50 is the concentration that inhibits the measured activity by half. Higher therefore signals weaker potency. Regarding `COc1ccc2c(-c3ccc(OCCN4CCOCC4)cc3)c(-c3ccccc3)c(=O)oc2c1`, the IC50 with A549, in the data set with K562 and in the data set on MCF7 was > 100 µM in each case.
`O=c1oc2cc(OCCN3CCOCC3)ccc2c(-c2ccc(OCCN3CCOCC3)cc2)c1-c1ccc(OCCN2CCOCC2)cc1`: the IC50 with A549, in the data set on K562 and with MCF7 was > 100 µM in each case.
Take `CCN(CC)CCOc1ccc(-c2c(-c3ccccc3)c(=O)oc3cc(OCCN(CC)CC)ccc23)cc1`: the Activity is 42.2% in data set [1]; 20.6% in data set [2]; 12.2% in data set [3]; -3.1% in [4]; 3.2% in [5]. For the same compound, the IC50 is 3.98 µM with HL-60; 8.04 µM with Bel-7402; 8.31 µM in the data set on A549; 3.79 µM in the data set on K562; 7.9 µM with MCF7.
On to `CCN(CC)CCOc1ccc(-c2c(-c3ccc(OCCN(CC)CC)cc3)c3ccc(OCCN(CC)CC)cc3oc2=O)cc1`, for which the IC50 was found to be 45.2 µM in the data set with A549, 41.9 µM in the data set on K562 and 68.8 µM in the data set on MCF7.
On to `O=c1oc2cc(OCCN3CCCC3)ccc2c(-c2ccc(O)cc2)c1-c1ccccc1`, for which the IC50 in the data set with A549 is 54.3 µM; in the data set on K562, 44.5 µM; in the data set with MCF7, 50 µM.
One may read the ΔTm as the change in melting temperature against a reference sample. As to `O=c1oc2cc(O)ccc2c(-c2ccc(O)cc2)c1-c1ccccc1`, the ΔTm with DNA [6] came to 1.1 °C. Further, the Activity in the data set with DNA [7] came out at 5.41 ×10² /M; in the data set on DNA [9], 8%. Further, in the data set with DNA [8], the outcome was inactive. Besides, the IC50 in the data set on A549, in the data set with K562 and with MCF7 was > 100 µM in each case.
`O=c1oc2cc(OCCN3CCCCC3)ccc2c(-c2ccc(O)cc2)c1-c1ccccc1`: the IC50 in the data set with A549 is 91.2 µM; in the data set on K562 it was 81.2 µM; in the data set on MCF7, 86.6 µM.
`COc1ccc2c(-c3ccc(OCCN4CCCCC4)cc3)c(-c3ccccc3)c(=O)oc2c1`: the ΔTm with DNA [6] came to 3.2 °C. For the same compound, the Activity in the data set on DNA [7] turned out to be 3.12 ×10³ /M; in the data set with DNA [9], 12%. The outcome with DNA [8] was Active. Also, the results for the IC50 with A549, in the data set on K562 and in the data set on MCF7 were 23.4 µM, 19.6 µM and 29.6 µM, respectively.
Regarding `COc1ccc2c(-c3ccc(OCCN4CCCC4)cc3)c(-c3ccccc3)c(=O)oc2c1`, the IC50 in the data set with A549 was 89.8 µM; in the data set on K562, 93.3 µM; with MCF7, > 100 µM.
For the compound `O=c1oc2cc(OCCN3CCOCC3)ccc2c(-c2ccc(OCCN3CCOCC3)cc2)c1-c1ccccc1`, in the data set with DNA [6], the ΔTm turned out to be 2 °C. Moreover, the Activity was found to be 2.68 ×10² /M in the data set on DNA [7] and 13% in the data set on DNA [9]. Also, the result in the data set with DNA [8] was Active. Besides, the IC50 in the data set on HL-60, in the data set on Bel-7402, in the data set with A549, in the data set on K562 and in the data set on MCF7 was > 100 µM throughout.
For `CC/C(=C(\c1ccccc1)c1ccc(OCCN(C)C)cc1)c1ccccc1` [TAMOXIFEN], in the data set on MCF7, the IC50 was determined as 13.5 µM.
Take `O=c1oc2cc(OCCN3CCCC3)ccc2c(-c2ccc(OCCN3CCCC3)cc2)c1-c1ccccc1`: the Activity was 36.1% in [1]; 18.2% in [2]; 10.1% in [3]; -5.1% in data set [4]; -6.7% in data set [5]. For the same compound, the IC50 with HL-60 is 5.93 µM; in the data set with Bel-7402, 8.66 µM; in the data set on A549, 6.31 µM; in the data set with K562, 4.58 µM; in the data set on MCF7, 12.3 µM.
On to `O=c1oc2cc(OCCN3CCOCC3)ccc2c(-c2ccc(O)cc2)c1-c1ccccc1`, for which the IC50 in the data set on A549 was 94.1 µM; in the data set on K562, > 100 µM; with MCF7 it was > 100 µM.
With `COc1ccc2c(-c3ccc(O)cc3)c(-c3ccccc3)c(=O)oc2c1`, the IC50 in the data set with A549, in the data set on K562 and in the data set on MCF7 was > 100 µM each time.
As for `O=c1oc2cc(OCCN3CCCCC3)ccc2c(-c2ccc(OCCN3CCCCC3)cc2)c1-c1ccccc1`, the ΔTm with DNA [6] stood at 4.3 °C. Besides, the Activity with DNA [7] is 4.21 ×10³ /M; with DNA [9], 23%; in data set [1], 39.2%; in data set [2] it was 14.2%; in [3] it was 7.4%; in data set [4] it was -8%. In addition, in data set [5], the Activity is -2.6%. For the same compound, in the data set with DNA [8], the outcome was Active. Besides, the IC50 was found to be 5.28 µM in the data set with HL-60; 8.19 µM in the data set on Bel-7402; 6.64 µM in the data set on A549; 2.91 µM in the data set on K562; 11.4 µM in the data set on MCF7.
For `O=c1oc2cc(OCCN3CCCC3)ccc2c(-c2ccc(OCCN3CCCC3)cc2)c1-c1ccc(OCCN2CCCC2)cc1`, the IC50 in the data set on A549 turned out to be 86.3 µM; with K562, 75.3 µM; with MCF7 it was 92.8 µM.
For `CCN(CC)CCOc1ccc2c(-c3ccc(O)cc3)c(-c3ccccc3)c(=O)oc2c1`, the IC50 in the data set with A549, with K562 and with MCF7 was > 100 µM throughout.
Turning to `O=c1oc2cc(OCCN3CCCCC3)ccc2c(-c2ccc(OCCN3CCCCC3)cc2)c1-c1ccc(OCCN2CCCCC2)cc1`, the ΔTm with DNA [6] worked out at 8.8 °C. The Activity in the data set on DNA [7] turned out to be 3.16 ×10⁴ /M; in the data set on DNA [9] it was 25%. The outcome in the data set on DNA [8] was Active. Moreover, the IC50 was found to be 56.3 µM in the data set on A549, 39.4 µM with K562 and 48.2 µM in the data set with MCF7.
`O=c1oc2cc(O)ccc2c(-c2ccc(O)cc2)c1-c1ccc(O)cc1`: the IC50 with A549, with K562 and in the data set with MCF7 was > 100 µM throughout.
Regarding `CCN(CC)CCOc1ccc(-c2c(-c3ccccc3)c(=O)oc3cc(OC)ccc23)cc1`, the figures for the IC50 in the data set with A549, in the data set with K562 and with MCF7 were 60.8 µM, 88.8 µM and 76.7 µM, respectively.
